Screening results from PubChem BioAssay.
TAAR1 antagonist: human TAAR1 antagonism; Q96RJ0; CHO RD-HGA16 TAAR1, Fluo-8 calcium fluorescence, antagonist; inhibition, % at 3 µM; 360,000 tested, 1.5% active; AID 624466;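 active means inhibition above a per-plate cutoff, the mean inhibition of test compounds on that plate plus 3 SD, cut at about 49% in these data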;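 further: 0% = DMSO plus EC80 beta-PEA response and 100% = DMSO alone without agonist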
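Material: RD-HGA16 CHO cells with stable hTAAR1 and Gα16; Dosing: single nominal final test compound concentration of 3 µM; Schedule: seeding 17-24 h prior, 75-min 37 °C, 30-min RT dye loading; Detection: kinetic Fluo-8 calcium fluorescence measurement; Measure: % inhibition from peak post-agonist over basal fluorescence ratio; Benchmarks: vehicle and agonist controls.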
M1 ag: human M1 muscarinic receptor agonism | P11229 | CHO-K1 hM1, Fluo-8 calcium fluorescence, agonist mode; 0% DMSO, 100% acetylcholine EC100 | activation, % at 3 µM | 360,000 tested, 0.33% active | AID 588814;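 active means activation above the run's mean compound activation plus 3 SD, cut at about 16% in these data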;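 further: peak over basal fluorescence ratio within a 140 s kinetic read after compound addition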
Target sequence (P11229 whole entry, looked up): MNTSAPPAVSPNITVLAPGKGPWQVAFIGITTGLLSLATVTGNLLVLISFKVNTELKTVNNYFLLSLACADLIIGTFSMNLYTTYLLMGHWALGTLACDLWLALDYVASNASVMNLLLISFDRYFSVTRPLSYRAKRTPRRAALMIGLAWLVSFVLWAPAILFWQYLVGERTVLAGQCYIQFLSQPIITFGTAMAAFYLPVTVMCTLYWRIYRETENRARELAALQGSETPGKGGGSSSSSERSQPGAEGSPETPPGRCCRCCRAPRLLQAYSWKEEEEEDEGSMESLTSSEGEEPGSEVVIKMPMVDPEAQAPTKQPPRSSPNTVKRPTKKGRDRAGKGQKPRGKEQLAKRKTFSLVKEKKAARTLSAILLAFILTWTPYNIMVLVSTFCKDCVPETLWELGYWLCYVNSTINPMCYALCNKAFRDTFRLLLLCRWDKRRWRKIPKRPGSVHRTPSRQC
TAAR1 ag: agonists of human TAAR1; Q96RJ0; CHO RD-HGA16 TAAR1, Fluo-8 calcium fluorescence; vehicle wells 0%, saturating PEA agonist 100%; activation, % at 3 µM; 360,000 tested, 0.99% active;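 active means activation above the mean activation of all test compounds in the run plus 3 SD, cut at about 38% in these data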
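Test system: RD-HGA16 (CHO) cells co-expressing Gα16 and hTAAR1; dosing: one-point dosing at 3 µM (nominal); timing: 17-24 h seeding, 75 min 37 °C dye, 30 min RT; signal: kinetic Fluo-8 calcium fluorescence; read-out basis: % activation relative to PEA EC100 response; controls: DMSO and PEA EC100; replicates: n 1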
M1 PAM: positive allosteric modulators of human M1 muscarinic receptor. P11229. CHO-K1 hM1, Fluo-8 calcium fluorescence, ACh EC20; 0% = ACh EC20, 100% = maximal ACh. activation, % at 3 µM. 360,000 tested, 0.088% active; in the data active means activation above about 19%, passing the limit was not always enough
M1 antag: antagonists of human M1 muscarinic receptor; inhibition, % at 3 µM; 360,000 tested, 1.3% active; AID 588852; P11229; CHO-K1 hM1, Fluo-8 calcium fluorescence, ACh EC80 antagonist;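 active means percent inhibition above its own plate's cutoff, namely the mean of that plate's compound wells plus 3 SD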;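 further: peak over basal fluorescence ratio during 140 s after agonist addition; 0% = ACh EC80 plus DMSO and 100% = DMSO alone without agonist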
TAAR1 ag confirm: confirmation of human TAAR1 agonists. shares compounds with TAAR1 ag. CHO RD-HGA16 TAAR1, Fluo-8 calcium fluorescence; scaled: DMSO 0%, maximal phenethylamine 100%. activation, % at 3 µM. 2,400 tested, 82% active. AID 651783;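 active means activation above a cutoff set at the run's mean compound activation plus 3 SD, cut at about 39% in these data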
Ga16 ag counter: counter-screen for TAAR1 agonists: nonselective agonists in parental cells | CHO-Ga16 parental, Fluo-8 calcium fluorescence; normalized to maximal ATP response, DMSO zero | 2,400 tested, 50% active | activation, % at 3 µM | shares compounds with TAAR1 ag;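 active means activation above the run cutoff, the mean activation over all tested wells plus 3 SD, cut at about 12% in these data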;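 further: 0% = DMSO wells and 100% = maximal ATP response on the peak over basal ratio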
TAAR1 desens: TAAR1 response desensitization, agonist counter-screen | shares compounds with TAAR1 ag | CHO RD-HGA16 hTAAR1, Fluo-8 calcium, beta-PEA response inhibition | inhibition, % at 3 µM | 2,400 tested, 46% active;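 active means inhibition above the run cutoff, the mean inhibition of all test compounds plus 3 SD, cut at about 49% in these data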;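 further: beta-PEA stimulus applied at its EC80; loss of beta-PEA calcium signal after compound pretreatment read as receptor desensitization; 0% = DMSO with beta-PEA at EC80 and 100% = DMSO alone without agonist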
Ga16 antag count: nonselective Ga16 antagonist in TAAR1 agonist counter-screen; shares compounds with TAAR1 ag; inhibition, % at 3 µM; CHO-Ga16 ATP-induced calcium, Fluo-8 fluorescence; 2,400 tested, 39% active;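 active means inhibition above the plate's mean compound inhibition plus 3 SD, computed per plate, cut at about 22% in these data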;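 further: 0% = EC80 ATP with DMSO and 100% = DMSO wells without ATP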
* hit, by the source's call; · = no result shown. Rows were chosen to be rich in hits. Some 3.4% of all compounds tested hit in one or more screens of this group.

SMILES	TAAR1 antagonist	M1 ag	TAAR1 ag	M1 PAM	M1 antag	TAAR1 ag confirm	Ga16 ag counter	TAAR1 desens	Ga16 antag count
CCCCNC(=O)C1(C)CCCCN1CC(=O)c1ccc(OC)cc1 (stereo unspecified)	-29	-7	7	1	-7	·	·	·	·
O=C(c1ccccc1)c1ccc(OCC(O)CNCc2ccc(F)cc2)cc1 (stereo unspecified)	13	-3	48*	10	-11	48*	19*	20	24*
O=C(NCCc1ccccc1F)[C@@H]1CSC2c3ccccc3C(=O)N21 (stereo partly specified)	22	-4	60*	3	0	65*	3	38	9
COC(=O)C1=C(C)N(Cc2ccc(C(F)(F)F)cc2)C(=NCc2ccc3c(c2)OCO3)NC1c1ccccc1 (stereo unspecified)	35	·	32	·	·	·	·	·	·
O=C(CSC1=NS(=O)(=O)c2cc(Cl)ccc2N1)NCCc1ccccc1	80*	2	104*	12	-6	93*	0	86*	7
Cc1ccc(S(=O)(=O)N2[C@@H](c3cccc(Cl)c3)C(C(=O)OC(C)(C)C)=CC[C@H]2c2cccc(Cl)c2)cc1	-4	-4	0	4	-3	·	·	·	·
O=C(CSc1nc2scc(-c3ccccc3)c2c(=O)[nH]1)N1CCOCC1	-20	-3	0	5	1	·	·	·	·
O=C(N/N=C/c1ccco1)c1cc(-c2ccc3ccccc3c2)n[nH]1	71*	-1	48*	3	-3	67*	53*	96*	88*
COC(=O)[C@@H](N[C@H](/C=C/c1ccccc1)[C@@H](O)Cc1ccccc1)c1ccccc1	26	·	0	·	·	·	·	·	·
COc1ccc(N2CCN(C(=O)c3cc4c(-c5cccc(OC)c5)nn(C)c4s3)CC2)cc1	8	-2	5	4	-6	·	·	·	·
Cc1cccc(C)c1NC(=O)C(c1ccccc1)N1CCC(Cc2ccccc2)CC1 (stereo unspecified)	6	-3	3	-5	-21	·	·	·	·
O=C1NC[C@@H](CCCCN2C[C@H](Cc3ccccc3)N(CCc3ccc(O)cc3)C(=O)C2=O)N(CC2CCCCC2)C1=O	-11	·	8	·	·	·	·	·	·
CC(C)Nc1nc(NC(C)(C)C)nc(Oc2ccc(=O)n(-c3ccccc3)n2)n1	-16	14	70*	5	-5	76*	54*	-1	1
O=C(O)CCCCCn1c(SCC(=O)Nc2ccc(F)cc2)nc2ccsc2c1=O	-12	-1	-1	14	-12	·	·	·	·
CCCCN(C)CCC(=O)Nc1ccc2c(c1)CCC2	9	-16	44*	0	-2	69*	1	16	-1
CC(C)NS(=O)(=O)c1ccc(NC(=O)C(C)Oc2ccc(C(=O)c3ccccc3)cc2)cc1 (stereo unspecified)	105*	57*	123*	-19	66*	122*	84*	105*	86*
COc1ccc(CC(N)c2csc(NC(=O)c3cc(C(C)(C)C)nn3Cc3ccccc3)n2)cc1 (stereo unspecified)	-2	-2	7	4	-8	·	·	·	·
COc1cccc(CNS(=O)(=O)c2ccccc2Br)c1	-20	·	33	·	·	·	·	·	·
Cc1ccc(-c2csc(C(O)c3ccc(F)cc3)n2)cc1C (stereo unspecified)	16	-2	0	6	-12	·	·	·	·
COC(=O)c1sc(-c2ccc(Cl)cc2)cc1NC(=O)CSCC(=O)O	2	0	10	11	-9	·	·	·	·
CC(C)c1cc(-c2cc(C(=O)NCc3ccccc3)on2)nc(NC2CCCC2)n1	27	2	11	-5	18	·	·	·	·
COc1ccc(OC)c2sc(NC(=O)c3cccc(N4C(=O)CCC4=O)c3)nc12	1	-1	5	3	-5	·	·	·	·
COc1ccc(CNC(=O)c2cccnc2Sc2ccc(C)c(C)c2)cc1	25	13	20	5	7	·	·	·	·
O=C(O)c1ccccc1C(=O)NCCc1ccc(Cl)cc1	17	-5	60*	11	-2	61*	7	27	9
Cc1ccc(C(C)NC(=O)/C(C#N)=C\c2c(C)[nH]c3ccccc23)cc1 (stereo unspecified)	44	21*	63*	0	12	59*	33*	48	39*
